Columns and labels:
[1] = test system: Mus musculus; assay: Sleep promoting activity in C57BL/6NCrlCrlj mouse assessed as increase in non-REM sleep at 30 mg/kg, po administered immediately prior to beginning of dark cycle measured during first 3 hrs after drug administration by electroencephalogram/electromyogram analysis (reference value: 62.6 min); format: functional
How it was run: (§1)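 Male C57BL/6NCrlCrlj mice implanted with EEG/EMG electrodes were dosed orally in 10% Cremophor EL, 5% DMSO in saline just before lights-off (ZT12) and recorded from ZT12 to ZT20. Group sizes were n=6 dosed and n=7 vehicle. Stages were scored by software with blinded visual confirmation; cumulative first-3-h times are mean with SEM. Dunnett's test was run after one-way ANOVA.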

[2] = Half life in C57BL/6NCrlCrlj mouse at 30 mg/kg, po by LC-MS/MS analysis; format: ADME, organism-based; details: in vivo
[3] = test system: Mus musculus; assay: Sleep promoting activity in C57BL/6NCrlCrlj mouse assessed as increase in non-REM sleep at 10 mg/kg, po administered immediately prior to beginning of dark cycle measured during first 3 hrs after drug administration by electroencephalogram/electromyogram analysis (reference value: 62.6 min); format: functional; how it was run: as §1
[4] = test system: Mus musculus; assay: Sleep promoting activity in C57BL/6NCrlCrlj mouse assessed as reduction in wakefulness time at 10 mg/kg, po administered immediately prior to beginning of dark cycle measured during first 3 hrs after drug administration by electroencephalogram/electromyogram analysis (reference value: 116.7 min); format: functional; how it was run: as §1
[5] = Cmax in C57BL/6NCrlCrlj mouse at 30 mg/kg, po by LC-MS/MS analysis; format: ADME, organism-based; parameters: dose 30 mg/kg, route oral; details: in vivo
[6] = Half life in C57BL/6NCrlCrlj mouse at 1 mg/kg, iv by LC-MS/MS analysis; format: ADME, organism-based; details: in vivo
How it was run: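 Male C57BL/6NCrlCrlj mice dosed intravenously at 1 mg/kg in 10% DMSO in water. Blood was taken from the tail vein at set time points and spun to plasma. Concentrations were measured by LC-MS/MS (MRM, positive mode) against a 1/x²-weighted standard curve with internal standard. Parameters came from noncompartmental analysis.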

[7] = target: Cytochrome P450 2C19 (Homo sapiens, UniProt P33261); assay: Inhibition of CYP2C19 in human liver microsomes using S-mephenytoin as susbtrate incubated for 30 mins prior to substrate addition for 10 mins by LC-MS/MS analysis; format: ADME
[8] = target: Cytochrome P450 2D6 (Homo sapiens, UniProt P10635); assay: Inhibition of CYP2D6 in human liver microsomes using bufuralol as susbtrate incubated for 30 mins prior to substrate addition for 10 mins by LC-MS/MS analysis; format: ADME
[9] = target: T1, Cytochrome P450 1A2 (Homo sapiens, UniProt P05177); assay: Inhibition of CYP1A2 in human liver microsomes using phenacetin as susbtrate incubated for 30 mins prior to substrate addition for 10 mins by LC-MS/MS analysis; format: ADME
T1 sequence (P05177 whole entry): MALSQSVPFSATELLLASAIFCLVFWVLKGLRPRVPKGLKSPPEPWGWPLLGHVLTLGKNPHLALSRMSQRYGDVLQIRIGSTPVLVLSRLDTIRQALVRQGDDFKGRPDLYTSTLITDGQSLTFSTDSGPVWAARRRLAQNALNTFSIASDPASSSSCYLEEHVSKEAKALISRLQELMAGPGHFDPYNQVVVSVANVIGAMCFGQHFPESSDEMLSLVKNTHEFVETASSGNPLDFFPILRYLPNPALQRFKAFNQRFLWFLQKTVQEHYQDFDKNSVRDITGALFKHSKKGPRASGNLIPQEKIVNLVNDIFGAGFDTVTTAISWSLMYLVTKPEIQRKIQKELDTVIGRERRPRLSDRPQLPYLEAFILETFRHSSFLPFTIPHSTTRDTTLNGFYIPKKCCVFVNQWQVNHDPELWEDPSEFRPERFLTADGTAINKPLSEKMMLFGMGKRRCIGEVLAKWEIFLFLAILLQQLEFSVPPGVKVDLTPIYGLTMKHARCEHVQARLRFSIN

[10] = Oral bioavailability in C57BL/6NCrlCrlj mouse at 10 mg/kg by LC-MS/MS analysis; format: ADME, organism-based; details: in vivo
How it was run: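 Oral dose of 10 mg/kg in 10% Cremophor EL, 5% DMSO in saline; intravenous reference of 1 mg/kg in 10% DMSO in water; male C57BL/6NCrlCrlj mice. Tail-vein plasma was quantified by LC-MS/MS. F% = (mean AUC0–inf po/dose po)/(mean AUC0–inf iv/dose iv) × 100.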

[11] = Metabolic stability in human liver microsomes assessed as residual ratio at 0.1 uM after 15 mins by LC-MS analysis; format: ADME; details: read-out: Stability
How it was run: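 Compound at 0.1 μM in 0.1% DMSO incubated with human liver microsomes (0.2 mg/mL), with or without an NADPH-generating system, for 15 min at 37 °C. Reaction stopped with acetonitrile/methanol (7:3) containing propranolol internal standard. Parent compound was measured by LC-MS; residual ratio given with NADPH relative to without.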

[12] = Oral bioavailability in C57BL/6NCrlCrlj mouse at 30 mg/kg by LC-MS/MS analysis; format: ADME, organism-based; details: in vivo
[13] = target: T2, Orexin/Hypocretin receptor type 1 (Homo sapiens, UniProt O43613); assay: Binding affinity to human OX1R by radioligand displacement binding assay
T2 sequence (O43613 whole entry): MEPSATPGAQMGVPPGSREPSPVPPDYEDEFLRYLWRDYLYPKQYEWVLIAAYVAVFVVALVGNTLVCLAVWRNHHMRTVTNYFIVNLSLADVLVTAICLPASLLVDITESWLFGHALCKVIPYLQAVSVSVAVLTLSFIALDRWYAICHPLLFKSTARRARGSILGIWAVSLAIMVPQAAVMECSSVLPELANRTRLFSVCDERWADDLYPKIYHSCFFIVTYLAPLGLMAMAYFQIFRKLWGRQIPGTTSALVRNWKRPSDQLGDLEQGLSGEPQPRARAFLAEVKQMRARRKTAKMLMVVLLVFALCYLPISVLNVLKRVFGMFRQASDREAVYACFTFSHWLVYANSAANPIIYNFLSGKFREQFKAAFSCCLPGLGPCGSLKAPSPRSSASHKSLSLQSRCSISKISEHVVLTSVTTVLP
How it was run: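 Ki values come from single experiments run in triplicate.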

[14] = target: T2, Orexin/Hypocretin receptor type 1; assay: Binding affinity to human OX1R expressed in HEK-293 cells assessed as inhibition of orexin A-induced calcium accumulation by FLIPR assay; format: cell-based, HEK293
How it was run: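 HEK-293 cells expressing human OX1R, seeded at 16000 cells/well and grown overnight at 37 °C, then loaded with Calcium 4 dye in HEPES buffer with 0.1% BSA (1 h at 37 °C, 15 min at RT). Compound was equilibrated 30 min at RT before orexin-A was added. Fluorescence read at ex 480/em 540 nm on FDSS6000; response taken as peak/baseline ratio. Orexin-A EC50 was determined in each experiment.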

[15] = Plasma concentration in C57BL/6NCrlCrlj mouse at 10 mg/kg, po administered as single dose measured after 1 hr by LC-MS/MS analysis; format: ADME, organism-based
How it was run: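 Male C57BL/6NCrlCrlj mice given a single 10 mg/kg oral dose as a suspension in 0.5% aqueous methylcellulose. At 1 or 3 h, under pentobarbital anesthesia, CSF was taken from the cisterna magna and then blood from the abdominal aorta (spun to plasma). Samples were acetonitrile-precipitated with deuterated internal standard and run by LC-MS/MS. Values are mean with SEM.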

Chain of Cytochrome P450 2C19 (P33261 whole entry): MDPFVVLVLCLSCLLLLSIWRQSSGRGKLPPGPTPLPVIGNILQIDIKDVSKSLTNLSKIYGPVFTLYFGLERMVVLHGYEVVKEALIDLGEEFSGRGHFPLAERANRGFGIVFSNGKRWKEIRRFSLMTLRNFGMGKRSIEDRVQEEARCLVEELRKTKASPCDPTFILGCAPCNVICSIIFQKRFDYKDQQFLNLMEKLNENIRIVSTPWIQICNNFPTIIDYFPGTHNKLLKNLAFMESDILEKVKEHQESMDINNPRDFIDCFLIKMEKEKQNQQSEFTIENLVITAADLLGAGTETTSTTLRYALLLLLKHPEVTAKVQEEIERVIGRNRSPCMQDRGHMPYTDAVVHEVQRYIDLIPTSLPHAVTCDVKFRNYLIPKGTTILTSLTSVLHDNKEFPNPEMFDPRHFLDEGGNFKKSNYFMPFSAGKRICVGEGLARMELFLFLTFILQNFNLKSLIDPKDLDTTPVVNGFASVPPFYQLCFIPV
Chain of Cytochrome P450 2D6 (P10635 whole entry): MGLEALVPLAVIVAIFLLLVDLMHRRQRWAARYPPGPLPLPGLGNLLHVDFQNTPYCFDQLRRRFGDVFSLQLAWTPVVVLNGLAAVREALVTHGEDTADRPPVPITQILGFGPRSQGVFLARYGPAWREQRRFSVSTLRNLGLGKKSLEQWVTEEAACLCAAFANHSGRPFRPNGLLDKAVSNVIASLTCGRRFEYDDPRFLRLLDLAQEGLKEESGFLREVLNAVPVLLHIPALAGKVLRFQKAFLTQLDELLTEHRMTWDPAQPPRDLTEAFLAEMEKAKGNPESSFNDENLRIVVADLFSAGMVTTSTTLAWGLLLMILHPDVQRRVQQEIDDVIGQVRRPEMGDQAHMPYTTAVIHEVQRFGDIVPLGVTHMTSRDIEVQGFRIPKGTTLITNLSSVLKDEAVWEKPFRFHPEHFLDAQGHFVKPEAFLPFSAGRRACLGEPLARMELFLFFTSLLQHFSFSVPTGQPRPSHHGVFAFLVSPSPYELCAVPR

Cc1ncc(OC[C@@]2(c3cccc(F)c3)C[C@H]2C(=O)Nc2ccc(F)cn2)c(C)n1 [LEMBOREXANT]
Time [1]: 95.5 min | half-life [2]: 116 min | Time [3]: 99.3 min | Time [4]: 77.1 min | Cmax [5]: 961 ng/mL | half-life [6]: 130 min | IC50 [7]: > 20 µM | IC50 [8]: > 20 µM | IC50 [9]: > 20 µM | bioavailability [10]: 18.5% | remaining at 0.25 h, 0.1 µM [11]: 90% | bioavailability [12]: 13.4% | Ki [13]: 6 nM | Ki [14]: 5.7 nM | concentration at 1 h [15]: 633 nM
